The chains are these.
B1: tRNA (parent)
chain: GUUCCGUUGGCGUAAUGGUAACGCGUCUCCCUCCUAAGGAGAAGACUGCGGGUUCGAGUCCCGUACGGAACG

Variants at the floor of the assay were thinned out. Bounds are passed on as bounds.

In the series the parent is B1. As to the kind of experiment: yeast fitness relative to wild type (ratio to wild type); higher = fitter; tRNA-Arg(CCU), competitive growth, 37 C, YPD. In short, it runs like this: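 Changes in genotype frequencies gave Darwinian fitness relative to wild type. Frequencies were read by 100-nucleotide paired-end sequencing of gene amplicons before and after pooled Saccharomyces cerevisiae strains, carrying tRNA-Arg(CCU) gene variants at the native locus, were competed in YPD at 37°C for 24 hours in six replicates. A genotype was kept only with ≥ 100 starting reads, and estimates < 0.5 were set to 0.5.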
As to G25C U35C U59A G67U A69C, the yeast fitness is ≤ 0.5.

Regarding U47C U53C, the yeast fitness is 0.795.

As to C5G G25C, the yeast fitness was 1.06.

Regarding A21U U32C A45U G67C, the yeast fitness is ≤ 0.5.

For the variant U16A C30G G50A C60A, the yeast fitness is 0.547.

In the case of A21G C22A G63C G67A, the yeast fitness is ≤ 0.5.

With C11U G17A C29A, the yeast fitness is ≤ 0.5.

As for C5A A36C, the yeast fitness was 0.608.

Regarding U2A G68C, the yeast fitness stood at 0.671.

Regarding C31A G38A A65G, the yeast fitness turned out to be 0.591.

Take A15G A36G G56U C62U: the yeast fitness was ≤ 0.5.

As for C11A U19G A36G C66U, the yeast fitness was ≤ 0.5.

Consider C11A C31G, for which the yeast fitness is 0.592.

In the case of C5U U32A A43G, the yeast fitness was ≤ 0.5.

Consider U13C C30G A37U U47C A70G, for which the yeast fitness is ≤ 0.5.

For A20U C30U A57G A65U, the yeast fitness was ≤ 0.5.

On to U2A C30A G63C, for which the yeast fitness is ≤ 0.5.

On to C22A C49U C55A, for which the yeast fitness is 0.656.

Regarding U7A U47A, the yeast fitness turned out to be 0.643.

Turning to C5G U19G C22U A43G C49G, the yeast fitness is ≤ 0.5.

Take G38C: the yeast fitness is 0.806.

For C24G C60A, the yeast fitness was 0.576.

For U35C A45C C49G A57U G63A, the yeast fitness is ≤ 0.5.

A15G G18C: the yeast fitness was determined as 0.7.

G6C G39C G52A U53A: the yeast fitness was ≤ 0.5.

A21G U32C C34A C55A A69C: the yeast fitness is ≤ 0.5.

Regarding C22A U53C, the yeast fitness worked out at 0.764.

C5A U59A C60U: the yeast fitness is ≤ 0.5.

Consider A15G A21C, for which the yeast fitness came out at 0.709.

With C22G U47A G52A, the yeast fitness is ≤ 0.5.

Consider C4U A20C C55A, for which the yeast fitness is 0.721.

With U3A U54C, the yeast fitness came out at 0.777.

Turning to A14G G18C C30G G52C C61A, the yeast fitness was ≤ 0.5.

Take A37U G63A: the yeast fitness turned out to be 0.642.

Take C5A G41A C55A: the yeast fitness was ≤ 0.5.

With C4U G9A C24G A37C A57U, the yeast fitness came to 0.543.

With C29U C62U A70U, the yeast fitness was 0.532.

Turning to G9A C11A U35C G50C, the yeast fitness was ≤ 0.5.

In the case of G6C A42G A70U, the yeast fitness was determined as 0.548.

Take C27U C29A A36U A40C G41A A65U: the yeast fitness was ≤ 0.5.

As to A14C C61G, the yeast fitness is 0.536.

In the case of G12A U35A G58A, the yeast fitness came out at 0.524.

For G12C G25C C60A A69U, the yeast fitness was ≤ 0.5.

Regarding A15G U26G C30U G52A, the yeast fitness is ≤ 0.5.

Take C24G G41C G68C: the yeast fitness came out at 0.592.

For A37C C60G G67A, the yeast fitness is ≤ 0.5.

Consider C30A U59G, for which the yeast fitness was 0.775.

Regarding C11U A14G A65U G68A, the yeast fitness worked out at 0.617.

Regarding C31U G52A G68C, the yeast fitness is ≤ 0.5.

C27A A37U A70U: the yeast fitness came out at 0.548.

G25C C60U C61A: the yeast fitness was ≤ 0.5.

Regarding G25A A43U C61A, the yeast fitness came to 0.765.

Take A21U G48C: the yeast fitness came to 0.586.

On to G6A A37G C60G A70U, for which the yeast fitness is ≤ 0.5.

On to C11G U54C C62U, for which the yeast fitness was ≤ 0.5.

A20G A40C A42U A43C G48A A69C: the yeast fitness was ≤ 0.5.

Take C5G A36U A42G A57C: the yeast fitness is ≤ 0.5.

U16G A20G A69C: the yeast fitness worked out at 0.749.

As to G23A C30U U35C G67U A69C, the yeast fitness was ≤ 0.5.

U13A C55A C60G C62G: the yeast fitness is ≤ 0.5.

Consider A20G G25C C33G C60A, for which the yeast fitness is ≤ 0.5.

Consider G12A C30G, for which the yeast fitness is 0.689.

In the case of A42G C46G, the yeast fitness turned out to be 0.886.

Regarding U2C C5U, the yeast fitness stood at 0.98.

For U3C U47A U53C, the yeast fitness is ≤ 0.5.

Consider U7C A37C C60G G63A A65U A70C, for which the yeast fitness is ≤ 0.5.

As for A36C G48A A57U, the yeast fitness is ≤ 0.5.

Regarding C5G C24G C30G C31U U35A A36U G44A C60U A70C, the yeast fitness was ≤ 0.5.

Regarding A21U C27G C33U C34A G51C A57C, the yeast fitness was ≤ 0.5.

Regarding U3A A40G A42G A57C C66U, the yeast fitness was ≤ 0.5.

Turning to C4G U7G C31U, the yeast fitness is 0.56.

For G6C C11U A20C, the yeast fitness is ≤ 0.5.

As to U35A G51C U54C A57U, the yeast fitness is ≤ 0.5.

As for C4U C5G A37C, the yeast fitness is ≤ 0.5.

For the variant U2A C34G, the yeast fitness turned out to be 0.604.

Consider G12A G63A, for which the yeast fitness was determined as 0.897.

For the variant G10C A14C C24A C31G, the yeast fitness was ≤ 0.5.

With U8G C29G A40U C61U A69C, the yeast fitness is 0.648.

As for G18C G50A C62A, the yeast fitness was ≤ 0.5.

Take A40U C49A A57G C62U: the yeast fitness is ≤ 0.5.

Take A43C C62G: the yeast fitness is 0.76.

As to C30A U54C G63A, the yeast fitness came to 0.601.

On to A40U U59C G68A, for which the yeast fitness worked out at 0.569.

On to A20G A21U A42C, for which the yeast fitness turned out to be 0.547.

Take U2A G23A C29G A70U: the yeast fitness came out at 0.541.

Consider U13C G23C C30G A65C, for which the yeast fitness is ≤ 0.5.

Regarding U2G C31A G56U G67A, the yeast fitness was ≤ 0.5.

On to U3C A36G C61U, for which the yeast fitness came out at 0.623.

Turning to A14G C55G A57C, the yeast fitness came out at 0.598.

For G48C C49U, the yeast fitness was found to be 0.787.

Regarding C22A G63C A65C, the yeast fitness is ≤ 0.5.

Turning to A15U G63A A69C, the yeast fitness came out at 0.539.

On to A40U C46G G68C, for which the yeast fitness was ≤ 0.5.

For the variant U19A A43U A45C G67C, the yeast fitness is ≤ 0.5.

For G6C A15U G23C C31G A37G G56C, the yeast fitness was ≤ 0.5.

Turning to A43U G50A G52U A69C, the yeast fitness is ≤ 0.5.

Turning to G9C A15G C30U C46A U54A A57G, the yeast fitness is ≤ 0.5.

For the variant A43G G68A, the yeast fitness is 0.873.

Regarding G6A A15C A20U A57U, the yeast fitness is ≤ 0.5.

Regarding U13G U47C, the yeast fitness came out at 1.02.

Take G17A A70G: the yeast fitness turned out to be 0.866.

For the variant G12A C22A C29U A69U, the yeast fitness was ≤ 0.5.

Take G6C C24U C49U G56C: the yeast fitness was 0.52.

As to C34U C46A C55G, the yeast fitness was determined as 0.672.

Regarding C4A G6A G68A, the yeast fitness was ≤ 0.5.

Regarding C31U G52A, the yeast fitness was determined as 0.871.

For C29G C30U U47C, the yeast fitness is ≤ 0.5.

In the case of C22U U26C, the yeast fitness was found to be 0.667.

With U7G A65G C66U, the yeast fitness amounted to 0.876.

With A14G, the yeast fitness was 0.796.

As for A14U A45C C49U A65C, the yeast fitness was ≤ 0.5.

U13A G23C C27G C49U U53C C61A G68A: the yeast fitness is ≤ 0.5.

As for U3G G48A U53G, the yeast fitness was ≤ 0.5.

Regarding G9A C27G C34A C46G C55A, the yeast fitness was 0.508.

For the variant A21U C34G G51C G63C A65C, the yeast fitness was ≤ 0.5.

C31U C61U A70U: the yeast fitness was 0.696.

In the case of C5G G51A G68C, the yeast fitness was ≤ 0.5.

With A57G C60U G68C, the yeast fitness was 0.527.

In the case of C31U U53A G68A, the yeast fitness was found to be 0.515.

Turning to U8A C31G, the yeast fitness is 0.679.

On to G6A G39U, for which the yeast fitness is 0.79.

Turning to A20U U35C, the yeast fitness is 0.949.

Take U8A C30U: the yeast fitness was 0.665.

Regarding C11A G18C A45C A57C G68C, the yeast fitness is ≤ 0.5.

Regarding C11A C34G U35G G39A, the yeast fitness was ≤ 0.5.

Regarding A20G C34U, the yeast fitness stood at 0.777.

For the variant A43U G56A A57G, the yeast fitness is 0.691.

For the variant G12C G23C A45U, the yeast fitness came out at 0.609.

As for C5A G12A G18A A65U, the yeast fitness is ≤ 0.5.

Take C5G C33A A36C C66U: the yeast fitness is ≤ 0.5.

On to C34U C61G, for which the yeast fitness was ≤ 0.5.

As for U3C C4G G23C, the yeast fitness is ≤ 0.5.

Regarding C31U A37C C55U A65U A70G, the yeast fitness was ≤ 0.5.

Turning to C29U A43U G52C U59A, the yeast fitness is ≤ 0.5.

For the variant C5G C55G, the yeast fitness was found to be 0.685.

Regarding G18A U32C A69C, the yeast fitness came to 0.549.

With C4A C27G C46U, the yeast fitness turned out to be 0.636.

Regarding C11U G18A A36U, the yeast fitness was ≤ 0.5.

On to C5U A14G A21U G56C G68C, for which the yeast fitness is ≤ 0.5.

Turning to U13C G25C C27G, the yeast fitness worked out at 0.539.

For the variant U16A C24A A43G G68A, the yeast fitness was ≤ 0.5.

Turning to C5U C22G C46A C60G, the yeast fitness was ≤ 0.5.

Regarding U2G C27G C33U, the yeast fitness stood at 0.644.

As for A57C A70G, the yeast fitness stood at 0.664.

For the variant U26A C66A A70U, the yeast fitness is ≤ 0.5.

As to G44C U54C C60A, the yeast fitness was ≤ 0.5.

With C11G C31U G41C, the yeast fitness is ≤ 0.5.

Regarding G39C C62U, the yeast fitness is 0.776.

Regarding C22G C27U C62A A65G, the yeast fitness was ≤ 0.5.

For the variant G23A C29G A45U C60G C61U, the yeast fitness came out at 0.557.

Turning to A15C U28A C34G A43U G63U U64C, the yeast fitness was ≤ 0.5.

For G12A A15G A43C A65G, the yeast fitness is ≤ 0.5.

As for U16C A69U, the yeast fitness is 0.998.

As for G9A C11U C49A G67U, the yeast fitness was ≤ 0.5.

Turning to U32G A57C C62G C66G, the yeast fitness worked out at 0.567.

G6A U16G: the yeast fitness was 0.85.

As to G17A C22U, the yeast fitness stood at 0.737.

As for U8A G12A C33U A65U, the yeast fitness came to 0.562.

In the case of U2A A21C C29U, the yeast fitness was ≤ 0.5.

As for A15G C29G A37C A42U A57G G67A, the yeast fitness was ≤ 0.5.

As for C5G C29U U54G C60G C62U, the yeast fitness was ≤ 0.5.

As to U3C C5U, the yeast fitness stood at 0.836.

Consider A36G U54C C61U C66U, for which the yeast fitness was ≤ 0.5.

As to U8G A14G G18A U47A, the yeast fitness is ≤ 0.5.

In the case of G10A C30A C31G, the yeast fitness was ≤ 0.5.

For the variant U2A U7G, the yeast fitness turned out to be 0.847.

In the case of C27G A40G G48A A57C U64A, the yeast fitness was ≤ 0.5.

Values taken from the RNAGym collection of RNA variant scans (doi:10.1126/science.aae0568).
